In brackets after ≈: the same amount, converted by molar mass. Activity calls are given as the source filed them. The rule behind the calls is not given here.
Columns and labels:
[1] = test system: Serum; assay: Drug level in human serum at 1400 mg; type: ADME, cell-free
[2] = test system: Staphylococcus aureus; assay: Antibacterial activity against methicillin-resistant Staphylococcus aureus 33820 infected in in vitro pharmacokinetic model assessed as time required to 99.9% killing at 1500 mg, iv every 8 hrs using 10^6 CFU/ml inoculum; type: functional
[3] = test system: Staphylococcus aureus; assay: AUBKC (0 to 48 hrs) in methicillin-resistant Staphylococcus aureus 33922 infected in in vitro pharmacokinetic model at 1500 mg, iv every 8 hrs using 10^6 CFU/ml inoculum; type: functional
Procedure, shortened: (§1)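 Single-compartment dilutional in vitro PK model at 37°C in 10% Mueller-Hinton broth, stirred, flow 132 ml/h. […] Inoculum 10^6 CFU/ml added 45 min before dosing, or 10^8 CFU/ml run overnight. Viable counts with β-lactamase neutralisation. AUBKC by log-linear trapezoidal rule, at least triplicate.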

[4] = test system: Staphylococcus aureus; assay: Antibacterial activity against methicillin-resistant Staphylococcus aureus 33815 infected in in vitro pharmacokinetic model assessed as reduction in viable count at 1500 mg, iv every 8 hrs measured after 12 hrs using 10^8 CFU/ml inoculum; type: functional
Procedure, shortened: (§2)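 PK model at 37°C in 10% MHB. […] A 0.5 McFarland suspension (1 ml) was added and the model run overnight to reach 10^8 CFU/ml before dosing. Counts were spiral-plated on nutrient agar with β-lactamase. Change in log CFU/ml was measured from time 0; at least triplicate.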

[5] = test system: Staphylococcus aureus; assay: Antibacterial activity against methicillin-resistant Staphylococcus aureus 33922 infected in in vitro pharmacokinetic model assessed as reduction in viable count at 1500 mg, iv every 8 hrs measured after 24 hrs using 10^8 CFU/ml inoculum; type: functional
[6] = test system: Staphylococcus aureus; assay: Antibacterial activity against methicillin-sensitive Staphylococcus aureus 5956 by broth dilution method; type: functional
[7] = test system: Staphylococcus aureus; assay: Antibacterial activity against methicillin-resistant Staphylococcus aureus 33815 infected in in vitro pharmacokinetic model assessed as reduction in viable count at 1500 mg, iv every 8 hrs measured after 36 hrs using 10^8 CFU/ml inoculum; type: functional; procedure, shortened: as §2
[8] = test system: Staphylococcus aureus; assay: Antibacterial activity against methicillin-resistant Staphylococcus aureus 33815 infected in in vitro pharmacokinetic model assessed as reduction in viable count at 1500 mg, iv every 8 hrs measured after 48 hrs using 10^8 CFU/ml inoculum; type: functional; procedure, shortened: as §2
[9] = test system: Staphylococcus aureus; assay: Antibacterial activity against methicillin-resistant Staphylococcus aureus 33827 infected in in vitro pharmacokinetic model assessed as time required to 99.9% killing at 750 mg, iv every 8 hrs using 10^8 CFU/ml inoculum; type: functional
Procedure, shortened: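 Single-compartment dilutional in vitro PK model, 10% Mueller-Hinton broth, 37°C, stirred, dilution 132 ml/h. […] Inoculum 10^6 CFU/ml (added 45 min pre-dose) or 10^8 CFU/ml (run overnight). Viable counts by spiral plating, beta-lactamase neutralization, detection limit 10^2 CFU/ml. At least triplicate.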

[10] = test system: Staphylococcus aureus; assay: AUBKC (0 to 48 hrs) in methicillin-resistant Staphylococcus aureus 33827 infected in in vitro pharmacokinetic model at 1500 mg, iv every 8 hrs using 10^8 CFU/ml inoculum; type: functional; procedure, shortened: as §1
[11] = test system: Staphylococcus aureus; assay: Antibacterial activity against methicillin-resistant Staphylococcus aureus 33922 assessed as viable count at 2 times of MIC after 24 hrs using 10^6 CFU/ml inoculum; type: functional, organism-based
[12] = test system: Staphylococcus aureus; assay: Antibacterial activity against methicillin-resistant Staphylococcus aureus 33815 in in vitro pharmacokinetic model assessed as viable count at 2 times of MIC; type: functional
Procedure, shortened: (§3)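 Preexposure population analysis profile: model sample at time zero plated on nutrient agar with tomopenem at multiples of the MIC. Growth counted as log CFU/ml, detection limit 2 log10.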

[13] = test system: Staphylococcus aureus; assay: Antibacterial activity against methicillin-resistant Staphylococcus aureus 33922 in in vitro pharmacokinetic model assessed as viable count at 4 times of MIC; type: functional
[14] = test system: Staphylococcus aureus; assay: Antibacterial activity against methicillin-resistant Staphylococcus aureus 33820 in in vitro pharmacokinetic model assessed as viable count at 4 times of MIC; type: functional
Procedure, shortened: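 Population analysis before drug exposure (time 0). Model samples were plated on nutrient agar without drug and with tomopenem at 2×, 4× and 6× MIC (10% MHB MIC), and growth was recorded as log CFU/ml. Detection limit 2 log10.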

[15] = test system: Staphylococcus aureus; assay: Antibacterial activity against methicillin-resistant Staphylococcus aureus 33815 in in vitro pharmacokinetic model assessed as viable count at 4 times of MIC; type: functional; procedure, shortened: as §3
[16] = test system: Staphylococcus aureus; assay: Antibacterial activity against methicillin-resistant Staphylococcus aureus 33921 infected in in vitro pharmacokinetic model assessed as reduction in viable count at 750 mg, iv every 8 hrs measured after 48 hrs using 10^6 CFU/ml inoculum; type: functional
[17] = test system: Staphylococcus aureus; assay: Antibacterial activity against methicillin-resistant Staphylococcus aureus 33922 infected in in vitro pharmacokinetic model assessed as reduction in viable count at 750 mg, iv every 8 hrs measured after 48 hrs using 10^6 CFU/ml inoculum; type: functional
[18] = test system: Staphylococcus aureus; assay: Antibacterial activity against methicillin-sensitive Staphylococcus aureus 5956 assessed as viable count at 4 times of MIC after 48 hrs using 10^6 CFU/ml inoculum; type: functional, organism-based
[19] = test system: Staphylococcus aureus; assay: T>MIC for static effect in methicillin-resistant Staphylococcus aureus 33815 in in vitro pharmacokinetic model after 24 hrs using 10^6 CFU/ml inoculum; type: functional
[20] = test system: Staphylococcus aureus; assay: T>MIC for 1-log drop in count in methicillin-resistant Staphylococcus aureus 33829 in in vitro pharmacokinetic model after 24 hrs using 10^6 CFU/ml inoculum; type: functional
[21] = test system: Staphylococcus aureus; assay: T>MIC for 1-log drop in count in methicillin-resistant Staphylococcus aureus 33820 in in vitro pharmacokinetic model after 24 hrs using 10^6 CFU/ml inoculum; type: functional
[22] = test system: Staphylococcus aureus; assay: T>MIC for 1-log drop in count in methicillin-resistant Staphylococcus aureus 33815 in in vitro pharmacokinetic model after 24 hrs using 10^6 CFU/ml inoculum; type: functional
[23] = test system: Staphylococcus aureus; assay: T>MIC for 2-log drop in count in methicillin-resistant Staphylococcus aureus 33922 in in vitro pharmacokinetic model after 24 hrs using 10^6 CFU/ml inoculum; type: functional
[24] = test system: Staphylococcus aureus; assay: T>MIC for 1-log drop in count in methicillin-resistant Staphylococcus aureus 33815 in in vitro pharmacokinetic model after 24 hrs using 10^8 CFU/ml inoculum; type: functional
[25] = test system: Staphylococcus aureus; assay: Antibacterial activity against methicillin-resistant Staphylococcus aureus 33820 infected in in vitro pharmacokinetic model assessed as reduction in viable count at 750 mg, iv every 8 hrs measured after 48 hrs using 10^6 CFU/ml inoculum; type: functional
Procedure, shortened: (§4)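 Single-compartment dilutional in vitro PK model, 37°C, stirred, in 10% Mueller-Hinton broth. […] Inoculum 10^6 CFU/ml from a 24-h plate culture was added 45 min before dosing. Viable counts by spiral plating on nutrient agar with β-lactamase neutralization. Log change was taken from time 0; detection limit 10^2 CFU/ml; at least triplicate.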

[26] = test system: Staphylococcus aureus; assay: Antibacterial activity against methicillin-resistant Staphylococcus aureus 33815 infected in in vitro pharmacokinetic model assessed as reduction in viable count at 750 mg, iv every 8 hrs measured after 48 hrs using 10^6 CFU/ml inoculum; type: functional; procedure, shortened: as §4
[27] = test system: Staphylococcus aureus; assay: Antibacterial activity against methicillin-resistant Staphylococcus aureus 33815 infected in in vitro pharmacokinetic model assessed as reduction in viable count at 1500 mg, iv every 8 hrs measured after 24 hrs using 10^6 CFU/ml inoculum; type: functional; procedure, shortened: as §4

With `C[C@@H](O)[C@H]1C(=O)N2C(C(=O)O)=C(S[C@H]3C[C@@H](C(=O)N4CC[C@H](NC(=O)CNC(=N)N)C4)N(C)C3)[C@H](C)[C@H]12` [TOMOPENEM] the Drug uptake [1] was 100 mg/L, the Time [2] was 12 h and the AUBC [3] was 16.9 log10CFU/ml.hr. For the same compound, the log10CFU/ml [4] was 1.5, the log10CFU/ml [5] was 5 and the MIC [6] was 0.06 µg/mL (≈ 0.112 µM). The log10CFU/ml [7] was 3.9, the log10CFU/ml [8] was 3.9 and the Time [9] was 12 h. For the same compound, the AUBC [10] was 93.5 log10CFU/ml.hr, the Activity [11] was “inactive” and the log10CFU/ml [12] was under 2. For the same compound, the log10CFU/ml [13] was 6, the log10CFU/ml [14] was under 2 and the log10CFU/ml [15] was under 2. For the same compound, the log10CFU/ml [16] was 3.8, the log10CFU/ml [17] was 3.9 and the Activity [18] was “inactive”. The “fT>MIC” value [19] was 5.3%, the “fT>MIC” value [20] was 16.8% and the “fT>MIC” value [21] was 9.9%. The “fT>MIC” value [22] was 8.6%, the “fT>MIC” value [23] was 5.4% and the “fT>MIC” value [24] was 1%. For the same compound, the log10CFU/ml [25] was 4.2, the log10CFU/ml [26] was 4.2 and the log10CFU/ml [27] was 4.2.
